Experimental findings from PMC10467613 (RSC Chemical Biology, 2023) are described below.

The structures appear in SMILES notation.

Test [1] addresses T1, HsIYD containing 2′-deoxyFMN (Homo sapiens, UniProt Q6PHW0, DEL2-31).
T1 sequence (Q6PHW0 32-289): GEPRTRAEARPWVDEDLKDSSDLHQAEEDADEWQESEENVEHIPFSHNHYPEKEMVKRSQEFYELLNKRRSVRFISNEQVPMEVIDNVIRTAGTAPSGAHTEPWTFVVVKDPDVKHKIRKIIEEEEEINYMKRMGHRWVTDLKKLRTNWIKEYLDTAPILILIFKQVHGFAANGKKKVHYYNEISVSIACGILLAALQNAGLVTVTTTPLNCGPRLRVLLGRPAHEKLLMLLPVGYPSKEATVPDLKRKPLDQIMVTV
The experiment in a line: flavin fluorescence quenching titration. It is filed as binding. In a few lines:
(§1)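 Enzyme: human IYD lacking residues 2–31 (SUMO fusion, tag removed) or T. neapolitana IYD (C-terminal His6; dithionite wash first). FMN was stripped on a Ni column with up to 1.5 M guanidinium HCl, then reloaded with 200 μM 2′-deoxyFMN for 4 h at 4 °C. Ligand was titrated into 3 μM enzyme in 100 mM potassium phosphate pH 7.4 at 25 °C. Flavin fluorescence (ex 450/em 516 nm) was read 2 min after each addition. Kd was fitted from ΔF/F0 versus total enzyme and total ligand.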

In test [2] the target is T2, TnIYD containing 2′-deoxyFMN (Thermotoga neapolitana, UniProt B9K712).
T2 sequence (B9K712 1-186): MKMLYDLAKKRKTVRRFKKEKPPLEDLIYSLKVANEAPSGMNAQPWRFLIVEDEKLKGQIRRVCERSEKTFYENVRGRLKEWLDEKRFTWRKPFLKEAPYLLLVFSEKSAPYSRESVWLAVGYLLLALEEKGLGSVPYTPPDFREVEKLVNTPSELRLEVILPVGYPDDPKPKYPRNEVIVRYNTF
As to the kind of experiment: flavin fluorescence quenching titration. It is filed as binding. Put shortly:
as §1

Turning to `N[C@@H](Cc1ccc(O)c(F)c1)C(=O)O` [F-Tyr, 3-Fluoro-L-tyrosine], the dissociation constant (Kd) – broadly, the concentration at which binding is half-saturated – in test [1] worked out at 1.5 ± 0.07 mM.
`COc1ccc(C[C@H](N)C(=O)O)cc1I` [O-Me I-Tyr]: the Kd in test [2] stood at 6.3 ± 0.7 µM.
